ABHD4 inh = ABHD4 (mouse) inhibition, primary FP screen; purified mABHD4, FP-Rh probe fluorescence polarization; 370,000 tested, 0.54% active; AID 720543; Q8VD66; inhibition, % at 8.92 µM;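 active means inhibition exceeding the mean over every tested compound plus 3 SD, cut at about 30% in these data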
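Assay system: mouse ABHD4 enzyme, wild type / Also added: fluorescent activity-based probe FP-Rh / Doses: single nominal dose of 8.92 µM, 0.89% DMSO final / Timing: 45 min compound pre-incubation plus 60 min probe step, 25 °C / Signal: FP readout, ex 525 nm / em 598 nm / Control set: S159A mutant/DMSO as 100%, compound-well median as 0%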
DAGLB inhibitor = diacylglycerol lipase beta (human) inhibition | HEK293T DAGLB membrane lysate, EnzChek fluorogenic substrate | inhibition, % at 5.17 µM | 340,000 tested, 0.059% active | AID 504411; in the data active means inhibition above about 34%
LEDGF integ inh = blocks HIV-1 LEDGF/p75-dependent DNA integration; TR-FRET IN-LEDGF/p75 DNA integration, Eu/Cy5; inhibition, % at 3.7 µM; 370,000 tested, 0.64% active;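 active means inhibition above the screen-wide mean plus 3 SD, cut at about 13% in these data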;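 further: signal is the Cy5 over europium emission ratio at 671 and 618 nm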
PRMT1 inh = inhibitors of human PRMT1. Q99873. recombinant PRMT1, activity-based probe fluorescence polarization. inhibition, % at 2.79 µM. 370,000 tested, 1.3% active. AID 652257;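 active means inhibition above about 21% made by adding two undisclosed values, limit read from the data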
Target sequence (Q99873 whole entry, looked up): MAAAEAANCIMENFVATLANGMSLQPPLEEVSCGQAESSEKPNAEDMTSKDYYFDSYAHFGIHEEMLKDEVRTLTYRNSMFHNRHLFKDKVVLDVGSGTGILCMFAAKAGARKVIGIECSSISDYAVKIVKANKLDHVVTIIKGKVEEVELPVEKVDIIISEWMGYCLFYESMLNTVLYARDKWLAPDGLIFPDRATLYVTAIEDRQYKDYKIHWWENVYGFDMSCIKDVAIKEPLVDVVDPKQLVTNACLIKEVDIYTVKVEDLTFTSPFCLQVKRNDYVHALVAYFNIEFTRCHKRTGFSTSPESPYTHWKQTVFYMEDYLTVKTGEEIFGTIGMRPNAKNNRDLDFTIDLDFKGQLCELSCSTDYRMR
HTRA1 inhibitor = HTRA1 (human) protease inhibition | AID 504803 | 340,000 tested, 0.5% active | inhibition, % at 5.96 µM | recombinant HTRA1, FP-rhodamine activity-based probe, fluorescence polarization | Q92743; in the data active means inhibition above about 36%
rCAG binder = molecules binding r(CAG) RNA repeats | r(CAG) RNA repeat, TO-PRO-1 dye displacement fluorescence | inhibition, % at 3 µM | 370,000 tested, 1.3% active | AID 651821;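 active means inhibition above the plate cutoff, the mean of all test compounds on that plate plus 3 SD, cut at about 35% in these data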;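 further: higher means more dye released from RNA so lower well fluorescence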
rCAG binder conf = r(CAG) RNA repeat binding, confirmation; 4,300 tested, 70% active; shares compounds with rCAG binder; inhibition, % at 3 µM; TO-PRO-1 dye displacement fluorescence; AID 652065;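 active means inhibition above a per-plate cutoff, the mean inhibition of sample wells plus 3 SD, cut at about 35% in these data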;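 further: loss of TO-PRO-1 fluorescence as compound displaces dye from 1x1 AA loop RNA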
dCAG dye counter = DNA CAG dye complex inhibition counter-screen; shares compounds with rCAG binder; d(CAG) DNA oligo TO-PRO-1 dye displacement, fluorescence; inhibition, % at 3 µM; 4,300 tested, 94% active;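 active means inhibition above its plate's cutoff, the mean test-well inhibition plus 3 SD, cut at about 4.8% in these data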;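 further: hits displace the dye from DNA and so lower well fluorescence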
DNA CAG DR = counter-screen for rCAG binders: inhibitors of DNA CAG TO-PRO-1 complex | shares compounds with rCAG binder | DNA CAG/GTC duplex TO-PRO-1 dye displacement fluorescence | IC50, µM | 250 tested, 20% active | AID 686960; in the data active means IC50 below about 10 µM
Numbers stand for hits; 0 = inactive; - = no result shown. A selection: hits, their analogues and other compounds. The true share with any hit is near 3.2%.

SMILES	ABHD4 inh	DAGLB inhibitor	LEDGF integ inh	PRMT1 inh	HTRA1 inhibitor	rCAG binder	rCAG binder conf	dCAG dye counter	others
Cc1c(NC2=C(Cl)C(=O)N(c3ccccc3)C2=O)c(=O)n(-c2ccccc2)n1C	0	0	0	0	0	0	-	-
O=C(CCCl)Nc1nc2c(s1)CCc1ccccc1-2	0	0	0	0	0	0	-	-
COc1ccc(-n2nc(C(=O)N(C)C3CCCCC3)c3ccccc3c2=O)c(OC)c1	0	0	0	0	0	0	-	-
CCCc1cc(=O)[nH]c(Nc2ccc(Cl)cc2)n1	0	0	0	0	0	41	0	10
N#Cc1ccc(Nc2nc(-c3ccc(O)cc3O)cs2)cc1C(F)(F)F	-	0	-	-	0	-	-	-
O=C(O)/C(CC(=O)c1ccc(Cl)cc1)=N/Nc1ccc([N+](=O)[O-])cc1[N+](=O)[O-]	0	0	0	0	0	92	90	66
COc1ccc(CSc2nncn2N)cc1Br	0	0	0	0	0	0	-	-
Cc1cc(NC(=S)N(Cc2ccc(Br)cc2)Cc2ccc(C(=O)O)cc2)ccc1Cl	0	0	0	0	0	75	82	48
O=C1NN(c2ccccc2)C(=O)/C1=C/c1coc2ccccc2c1=O	0	0	0	0	0	39	0	0
COc1ccc(OC)c(C2C(C#N)=C(N)Oc3cc(C)[nH]c(=O)c32)c1 (stereo unspecified)	0	0	0	0	0	0	-	-
N=c1c2c(-c3ccccc3)c(-c3ccccc3)n(CCc3ccccc3)c2ncn1CCO	0	-	0	0	-	0	-	-
CCOC(=O)Cn1nnnc1CN(CCc1ccccc1)Cc1cc2cc(CC)ccc2[nH]c1=O	0	0	0	0	0	0	-	-
CCCCc1cc(=O)oc2c(CN3CCCC3)c(O)ccc12	0	0	0	0	0	0	-	-
CC(C)c1c(C(=O)Nc2ccccc2)c(-c2ccccc2)c(-c2ccc(F)cc2)n1CC[C@@H](O)C[C@@H](O)CC(=O)O	0	-	0	0	-	37	36	9.9
CC(Nc1cc(N2CCN(S(C)(=O)=O)CC2)ccc1[N+](=O)[O-])c1ccccc1 (stereo unspecified)	0	0	0	0	0	0	-	-
C=CCS(=O)(=O)N1CCCC(C(=O)c2cccc(Cl)c2)C1 (stereo unspecified)	0	0	0	0	0	0	-	-
O=C(O)c1oc2ccccc2c1CSc1ccc(Cl)cc1	0	0	0	0	0	40	0	0
COc1cccc(/C=C(/C#N)c2ccc(F)cc2)c1OCc1cccc(C(=O)O)c1	0	0	0	0	0	51	49	15
Nc1cc(=O)[nH]c(SCC(=O)Nc2cc(S(=O)(=O)N3CCOCC3)ccc2Cl)n1	0	0	0	0	0	0	-	-
Cc1ccc2nc(N3C(=O)C(O)=C(C(=O)c4ccco4)C3c3ccc(O)cc3)sc2c1 (stereo unspecified)	0	0	0	21	0	67	50	16
Cc1[nH]c2ccc(OC(F)(F)F)cc2c1CCN1C(=O)c2ccc(C(=O)O)cc2C1=O	0	0	0	0	0	47.9	44.0	13.2
COc1ccc(Br)cc1/C=C(\C(=O)O)c1ccc(S(=O)(=O)N2CCCCC2)s1	0	0	0	0	0	70	74	37
Cc1nn(-c2ccccc2)c2c1C(c1ccco1)C(C#N)=C(N)O2 (stereo unspecified)	0	0	0	0	0	0	-	-
COc1ccc(/C=C2/SC(=O)N(NS(=O)(=O)c3ccccc3)C2=S)cc1OC	0	0	0	0	0	69	58	23
c1ccc(OCCNc2ccn3nc(-c4ccccc4)cc3n2)cc1	0	-	0	0	-	0	-	-
SMILES	ABHD4 inh	DAGLB inhibitor	LEDGF integ inh	PRMT1 inh	HTRA1 inhibitor	rCAG binder	rCAG binder conf	dCAG dye counter	others
CC(=O)c1ccc(NC(=O)CSc2nnc(-c3ccncc3)n2C2CC2)cc1	0	0	0	0	0	0	-	-
C/C(=N\NC(=O)c1cc2ccccc2cc1O)c1cccs1	0	0	0	0	0	50	0	0
O=S(=O)(Nc1ccc(Cl)nn1)c1ccccc1	0	0	0	0	0	0	-	-
S=c1[nH]nc(-c2cc(-c3ccccc3)n[nH]2)n1/N=C/c1cccc(Cl)c1	0	0	0	0	0	35	70	32	DNA CAG DR=0
CCc1nnc(NS(=O)(=O)c2ccc(NC(=S)NC(=O)/C=C/c3ccc(F)cc3)cc2)s1	0	0	0	0	0	85.3	85.6	59.5
Fc1ccc(-c2nc3c(Cl)cc(C(F)(F)F)cn3c2Cc2ccsc2)cc1	0	-	0	0	-	0	-	-
COc1cc(/C=N/NC(=O)c2ccccc2NS(=O)(=O)c2cccs2)ccc1O	0	0	0	0	0	43	0	9.4
Cc1ccc(/C=C2\SC(=S)N(CCCC(=O)Nc3ccccc3C(=O)O)C2=O)cc1	0	0	0	0	0	0	-	-
CC(C)(C)OC(=O)[C@H]1[C@H](c2ccc([N+](=O)[O-])cc2)C2(C(=O)c3ccccc3C2=O)C2c3ccccc3C=NN21 (stereo partly specified)	0	0	0	0	0	36	0	9.9
CC(C)C(=O)NC(NC(=S)Nc1ccc(S(N)(=O)=O)cc1)C(Cl)(Cl)Cl (stereo unspecified)	0	0	0	0	0	45.7	0	0
COc1ccc(/C=C/C(=O)c2ccc(OC)cc2OC)c(OC)c1	0	0	0	0	0	0	-	-
Cc1ccccc1NC(=O)C1CCN(c2cnccn2)CC1	0	0	0	0	0	0	-	-
CCn1c(SCC(=O)Nc2ccc(S(=O)(=O)Nc3cc(C)nc(C)n3)cc2)nc2sc(C)c(C)c2c1=O	0	-	0	0	-	53	0	11
Oc1oc(-c2ccccc2)nc1/C=N/c1ccccn1	0	0	0	0	0	0	-	-
O=C(O)/C(=C\c1cccc(O)c1)c1ccc(S(=O)(=O)N2CCCC2)s1	0	0	0	0	0	0	-	-
Cc1ccc(NC(=S)NN(C)c2cc(C)nc(C)n2)cc1	0	0	0	0	0	0	-	-
O=C1/C(=C/c2cccc(F)c2)SC(=S)N1NS(=O)(=O)c1ccccc1	0	0	0	0	0	62	65	17
COc1ccc(-c2nn(-c3ccccc3)cc2C(=O)Nc2cccc(C(=O)O)c2)cc1[N+](=O)[O-]	0	0	0	0	0	71	61	24
O=C(CSc1nc2ccccc2s1)NNC(=S)Nc1ccc(Cl)cc1	0	0	0	0	0	58	69	30

Screens as filed in PubChem.
